Experimental data collected from several papers.
Values after ≈ are worked out from the molar mass of the structure shown.

Nc1nc(NS(=O)(=O)c2ccccc2)ncc1-c1nc2ccccc2s1
IC50 (Enterovirus B; plaque formation; BGM, B4): 85 µg/mL

N#CC(=Cc1ccc(Cl)cc1)C1=NC(=O)C(=Cc2cn(-c3ccccc3)nc2-c2ccccc2)S1
inhibition zone (Acinetobacter baumannii; microbial growth, well diffusion; 100000 µg/mL): 20 mm

CC1(C)OC[C@@]2(C)[C@H]3CC[C@@H]4CN(Cc5ccc(Br)cc5)[C@@H](C5=CCOC5=O)C[C@H]4[C@]3(C)CC[C@H]2O1
inhibition (unidentified human coronavirus; cytopathic effect; MRC5; 25 µM, 72 h): 74.5%

CCCCCCC/C=C/C(=O)N1C(=O)/C(=C(\O)c2ccccc2)C(=O)C1CC(C)C (stereo not drawn)
MIC (Proteus mirabilis; microbial growth; ATCC25933): > 200 µg/mL

COc1nc(Cl)nc2c1ncn2[C@@H]1O[C@H](CO)[C@@H](F)[C@@H]1F
EC90 (Hepatitis C virus; viral replication, inhibitor; Huh-7; replicon): > 10000 nM

C[C@@]12COCO[C@@H]1CC[C@]1(C)[C@@H]2CC[C@@H]2CN(Cc3ccccc3)[C@@H](C3=CCOC3=O)C[C@H]21
inhibition (unidentified human coronavirus; cytopathic effect; MRC5; 25 µM, 72 h): 9.5%

CCCCCCC/C=C/C(=O)N1C(=O)/C(=C(/C)O)C(=O)C1Cc1ccc(O)cc1 (stereo not drawn)
MIC (Proteus mirabilis; microbial growth; ATCC25933): > 200 µg/mL

COc1nc(OC)c2ncn([C@@H]3O[C@H](CO)[C@@H](F)[C@@H]3F)c2n1
EC50 (Hepatitis C virus; viral replication, inhibitor; Huh-7; replicon): > 10000 nM

C[C@]1(CO)[C@H]2CC[C@@H]3CN(Cc4ccco4)[C@@H](C4=CCOC4=O)C[C@H]3[C@]2(C)CC[C@H]1O
inhibition (unidentified human coronavirus; cytopathic effect; MRC5; 25 µM, 72 h): -7.7%

CCOC(=O)N[C@@H](C(=O)N1CCC[C@H]1C(=O)Nc1ccc(C#CC#Cc2ccc(NC(=O)[C@@H]3CCCN3C(=O)[C@H](NC(=O)OCC)C(C)C)cc2)cc1)C(C)C
EC50 (Hepatitis C virus; viral replication, inhibitor, luciferase; Huh-5-2, GETYPE1B; 72 h, replicon): 267 nM

CCCCN1C[C@H]2CC[C@@H]3[C@]4(C)COC(C)(C)O[C@@H]4CC[C@@]3(C)[C@@H]2C[C@@H]1C1=CCOC1=O
inhibition (unidentified human coronavirus; cytopathic effect; MRC5; 25 µM, 72 h): 33.3%

COC(=O)N[C@H](CC(C)C)C(=O)N1CCC[C@H]1C(=O)Nc1cccc(C#CC#Cc2cccc(NC(=O)[C@@H]3CCCN3C(=O)[C@@H](CC(C)C)NC(=O)OC)c2)c1
EC50 (Hepatitis C virus; viral replication, inhibitor, luciferase; GETYPE4A; replicon): 18.6 nM

N#CC(=Cc1cn(-c2ccccc2)nc1-c1ccccc1)C1=NC(=O)CS1
MBC (Acinetobacter baumannii; microbial killing, broth dilution): 0.5 µg/mL (≈ 1.35 µM)

O=C(CNc1nc(NS(=O)(=O)c2ccccc2)ncc1-c1nc2ccccc2s1)c1ccc(Cl)cc1
IC50 (Enterovirus B; plaque formation; BGM, B4): 92 µg/mL

Cc1c(NC(=O)CC2=NC(=O)CS2)c(=O)n(-c2ccccc2)n1C
MBC (Acinetobacter baumannii; microbial killing, broth dilution): 0.25 µg/mL (≈ 0.726 µM)

COc1ccc(CN2C[C@H]3CC[C@@H]4[C@]5(C)COC(C)(C)O[C@@H]5CC[C@@]4(C)[C@@H]3C[C@@H]2C2=CCOC2=O)cc1
inhibition (unidentified human coronavirus; cytopathic effect; MRC5; 25 µM, 72 h): 67.4%

Nc1nc(-c2ccccc2)nc2[nH]nc(Nc3ccc(C(F)(F)F)cc3)c12
IC50 (Enterovirus B; cytopathic effect; HeLa, CVB3): 140 nM

Cc1cn([C@H]2C[C@H](N=[N+]=[N-])[C@@H](CO)O2)c(=O)[nH]c1=O
EC90 (Hepatitis C virus; viral replication, inhibitor; Huh-7; replicon): > 10000 nM

CCCN1C[C@H]2CC[C@@H]3[C@](C)(COC(C)=O)[C@H](OC(C)=O)CC[C@@]3(C)[C@@H]2C[C@@H]1C1=CCOC1=O
inhibition (unidentified human coronavirus; cytopathic effect; MRC5; 25 µM, 72 h): 45.8%

CCOC(=O)c1cc(C#N)c(=O)n(NS(=O)(=O)c2ccccc2)c1N
IC50 (Enterovirus B; plaque formation; BGM, B4): 88 µg/mL

CCOC(=O)N[C@H](C(=O)N1CCC[C@@H]1C(=O)Nc1cccc(C#CC#Cc2cccc(NC(=O)[C@H]3CCCN3C(=O)[C@@H](NC(=O)OCC)C(C)C)c2)c1)C(C)C
EC50 (Hepatitis C virus; viral replication, inhibitor, luciferase; Huh-5-2, GETYPE1B; 72 h, replicon): 1780 nM

CCOC(=O)C=c1[nH]c(=O)c(=Cc2cn(-c3ccccc3)nc2-c2ccc(C)cc2)s1
inhibition zone (Acinetobacter baumannii; microbial growth, well diffusion; 100000 µg/mL): 11 mm

CCOC(=O)N[C@@H](CC(C)C)C(=O)N1CCC[C@H]1C(=O)Nc1cccc(C#CC#Cc2cccc(NC(=O)[C@@H]3CCCN3C(=O)[C@H](CC(C)C)NC(=O)OCC)c2)c1
EC50 (Hepatitis C virus; viral replication, inhibitor, luciferase; Huh-5-2, GETYPE1B; 72 h, replicon): 0.0399 nM

CC1(C)OC[C@@]2(C)[C@H]3CC[C@@H]4CN(Cc5ccc([N+](=O)[O-])cc5)[C@@H](C5=CCOC5=O)C[C@H]4[C@]3(C)CC[C@H]2O1
inhibition (unidentified human coronavirus; cytopathic effect; MRC5; 25 µM, 72 h): 97.5%

Nc1nc(N)c2ncn([C@@H]3O[C@H](CO)[C@@H](F)[C@@H]3F)c2n1
EC90 (Hepatitis C virus; viral replication, inhibitor; Huh-7; replicon): > 10000 nM

CC(=O)OC[C@@]1(C)[C@H]2CC[C@@H]3CN(Cc4ccc(C(C)(C)C)cc4)[C@@H](C4=CCOC4=O)C[C@H]3[C@]2(C)CC[C@H]1OC(C)=O
inhibition (unidentified human coronavirus; cytopathic effect; MRC5; 25 µM, 72 h): 94.1%

CC(C)COC(=O)N[C@H](C(=O)N1CCC[C@H]1C(=O)Nc1cccc(C#CC#Cc2cccc(NC(=O)[C@@H]3CCCN3C(=O)[C@@H](NC(=O)OCC(C)C)C(C)C)c2)c1)C(C)C
EC50 (Hepatitis C virus; viral replication, inhibitor, luciferase; Huh-5-2, GETYPE1B; 72 h, replicon): 380 nM

Oc1ccc(/C=C/c2cc(O)cc(O)c2)cc1
IC50 (Leishmania tarentolae; parasite growth, resazurin; 48 h, promastigote): 79800 nM

COC(=O)N[C@H](C(=O)N1CCC[C@H]1c1ncc(-c2ccc(-c3ccc(-c4cnc([C@@H]5CCCN5C(=O)[C@@H](NC(=O)OC)C(C)C)[nH]4)cc3)cc2)[nH]1)C(C)C
EC50 (Hepatitis C virus; viral replication, inhibitor; Huh-7, GETYPE2A; replicon): 0.02 nM

CC(C)C[C@H](NC(=O)OCc1ccccc1)C(=O)N1CCC[C@H]1C(=O)Nc1ccc(C#CC#Cc2ccc(NC(=O)[C@@H]3CCCN3C(=O)[C@H](CC(C)C)NC(=O)OCc3ccccc3)cc2)cc1
EC50 (Hepatitis C virus; viral replication, inhibitor, luciferase; Huh-5-2, GETYPE1B; 72 h, replicon): > 10000 nM

Nc1ncnc2c1c([N+](=O)[O-])cn2[C@@H]1C=C(CO)[C@@H](O)[C@H]1O
inhibition (Hepatitis C virus; viral replication, inhibitor, luciferase; Huh7 ET; 20 µM, replicon): 31.5%

CCCCCCC/C=C/C(=O)N1C(=O)/C(=C(\O)CCCC)C(=O)C1CC(C)C (stereo not drawn)
MIC (Proteus mirabilis; microbial growth; ATCC25933): > 200 µg/mL

CC(C)[C@H](NC(=O)OCc1ccccc1)C(=O)N1CCC[C@H]1C(=O)Nc1ccc(C#CC#Cc2ccc(NC(=O)[C@@H]3CCCN3C(=O)[C@@H](NC(=O)OCc3ccccc3)C(C)C)cc2)cc1
EC50 (Hepatitis C virus; viral replication, inhibitor, luciferase; Huh-5-2, GETYPE1B; 72 h, replicon): 2560 nM
